According to ChEMBL document CHEMBL1122415, “Folate antagonists. 20. Synthesis and antitumor and antimalarial properties of trimetrexate and related 6-[(phenylamino)methyl]-2,4-quinazolinediamines” (1983):
“And” between values parts separate entries of the source, which are not always exact repeats. Equal values may be shown once.

Legend:
[1] = system: Plasmodium berghei; experiment: Antimalarial effect against trophozoite-induced Plasmodium berghei in mice (Mus musculus) at 40 mg/kg subcutaneous dose; type: functional
[2] = system: Plasmodium berghei; experiment: Antimalarial effect against trophozoite-induced Plasmodium berghei in mice (Mus musculus) after subcutaneous dose of 10 mg/kg; type: functional; settings: 10 mg/kg
[3] = system: Mus musculus; experiment: Antimalarial effect against trophozoite-induced Plasmodium berghei in mice (Mus musculus) after subcutaneous administration dose of 20 mg/kg; 3 survived after 60 days of post infection; type: functional
[4] = system: Plasmodium berghei; experiment: Antimalarial effect against trophozoite-induced Plasmodium berghei in mice (Mus musculus) at 5 mg/kg subcutaneous dose; type: functional
[5] = system: L1210; experiment: Molar concentration required to reduce the number of L1210 cells by 50% after incubation for 2 days; type: functional, Mus musculus; settings: read-out: ID50 (the source's name)
Outline: (§1)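 L1210 leukemia cells in tissue culture exposed to drug for 2 days. ID50 is the molar concentration that reduces L1210 cell number by 50%. Mithramycin is the reference drug.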

[6] = system: Plasmodium berghei; experiment: Antimalarial effect against trophozoite-induced Plasmodium berghei in mice (Mus musculus) at 20 mg/kg subcutaneous dose; type: functional; settings: 20 mg/kg
[7] = system: Mus musculus; experiment: Antimalarial effect against trophozoite-induced Plasmodium berghei in mice (Mus musculus) after subcutaneous administration dose of 10 mg/kg; 1 survived after 60 days of post infection; type: functional
[8] = system: Mus musculus; experiment: Antimalarial effect against trophozoite-induced Plasmodium berghei in mice (Mus musculus) after subcutaneous administration dose of 20 mg/kg; 4 survived after 60 days of postinfection; type: functional
[9] = system: Mus musculus; experiment: Antimalarial effect against trophozoite-induced Plasmodium berghei in mice (Mus musculus) after subcutaneous administration dose of 2.5 mg/kg; type: functional
[10] = organism: Mus musculus; experiment: Daily dose required for 90% parasitaemia in trophozoite induced Plasmodium berghei in 21 mice; type: functional
Outline: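 Oral suppressive test in mice against a normal drug-sensitive P. berghei strain. Drug given continuously in the diet for six consecutive days, with doses as free base equivalent. SD90 is the daily dose (mg/kg) giving 90% suppression of parasitemia versus control mice, estimated graphically on semilog paper.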

[11] = system: Plasmodium berghei; experiment: Antimalarial effect against trophozoite-induced Plasmodium berghei in mice (Mus musculus) at 80 mg/kg subcutaneous dose; type: functional
[12] = system: Mus musculus; experiment: Antimalarial effect against trophozoite-induced Plasmodium berghei in mice (Mus musculus) after subcutaneous administration dose of 80 mg/kg; 4 survived after 60 days of post infection; type: functional
[13] = system: Mus musculus; experiment: Antimalarial effect against trophozoite-induced Plasmodium berghei in mice (Mus musculus) after subcutaneous administration dose of 10 mg/kg; type: functional
[14] = system: Mus musculus; experiment: Antimalarial effect against trophozoite-induced Plasmodium berghei in mice (Mus musculus) after subcutaneous administration dose of 20 mg/kg; type: functional
[15] = system: Mus musculus; experiment: Antimalarial effect against trophozoite-induced Plasmodium berghei in mice (Mus musculus) after subcutaneous administration dose of 320 mg/kg; type: functional
[16] = system: Mus musculus; experiment: Antimalarial effect against trophozoite-induced Plasmodium berghei in mice (Mus musculus) after subcutaneous administration dose of 160 mg/kg; type: functional
[17] = system: Mus musculus; experiment: Antimalarial effect against trophozoite-induced Plasmodium berghei in mice (Mus musculus) after subcutaneous administration dose of 640 mg/kg; type: functional
[18] = system: Mus musculus; experiment: Antimalarial effect against trophozoite-induced Plasmodium berghei in mice (Mus musculus) after subcutaneous administration dose of 40 mg/kg; type: functional
[19] = system: Mus musculus; experiment: Antimalarial effect against trophozoite-induced Plasmodium berghei in mice (Mus musculus) after subcutaneous administration dose of 5 mg/kg; type: functional
[20] = system: L1210; experiment: Molar concentration required to reduce the number of L1210 cells by 50% after incubation for 2 days (exp 2; type: functional; settings: Mus musculus, L1210, 48 h; read-out: ID50 (the source's name); outline: as §1
[21] = system: Mus musculus; experiment: Antimalarial effect against trophozoite-induced Plasmodium berghei in mice (Mus musculus) after subcutaneous administration dose of 160 mg/kg; 4 survived after 60 days of post infection; type: functional
[22] = system: Mus musculus; experiment: Antimalarial effect against trophozoite-induced Plasmodium berghei in mice (Mus musculus) after subcutaneous administration dose of 160 mg/kg; 3 survived after 60 days of postinfection; type: functional

SMILES | Delta MST [1] | Delta MST [2] | Delta MST [4] | IC50 ([5]; Mus musculus, L1210, 48 h) | IC50 [5] | Delta MST [6] | Delta MST [9] | SD90 [10] | further results
Cc1c(CN(C=O)c2ccc(Cl)c(Cl)c2)ccc2nc(N)nc(N)c12 | 29.9 days | 7.7 days and 5.3 days and 3.9 days | 5.3 days | 21 nM | 26 nM | 9.9 days and 9.4 days |  |  | Delta MST [3]: 9.9 days
Cc1c(CN(N=O)c2ccc(Cl)c(Cl)c2)ccc2nc(N)nc(N)c12 |  |  |  | 70 nM | 100 nM |  | 4.1 days | 1.15 mg/kg/day | Delta MST [7]: 12 days and 11.9 days; Delta MST [8]: 21.7 days and 24.9 days; Delta MST ([4]; 5 mg/kg): 9.9 days and 10.5 days
CC(=O)O.COc1cc(NCc2ccc3nc(N)nc(N)c3c2C)cc(OC)c1OC.O | 14.7 days |  |  | 11 nM | 20 nM | 12 days and 11.5 days and 7.1 days |  | 0.44 mg/kg/day | Delta MST [11]: 30.8 days; Delta MST [12]: 16.3 days and 14.7 days
CC(=O)O.Nc1nc(N)c2cc(CNc3cc(Cl)cc(Cl)c3)ccc2n1.O.O |  |  |  | 120 nM | 74 nM |  |  | 51 mg/kg/day | Delta MST [13]: 0.3 days; Delta MST [14]: 0.3 days; Delta MST [15]: 12.9 days and 6.9 days; Delta MST [16]: 6.9 days and 4.7 days; Delta MST [17]: 13.7 days; Delta MST [18]: 0.7 days
CC(=O)O.Nc1nc(N)c2c(Cl)c(CNc3cccc(Br)c3)ccc2n1.O |  |  |  | 2.1 nM |  |  | 1.5 days |  | Delta MST ([13]; 10 mg/kg): 7.3 days and 7.5 days and 4.7 days; Delta MST ([14]; 20 mg/kg): 8.5 days and 8.3 days; Delta MST [19]: 4.7 days; Delta MST ([18]; 40 mg/kg): 11.3 days and 11.5 days and 11.7 days; IC50 [20]: 2.2 nM
CC(=O)O.Nc1nc(N)c2cc(CN(N=O)c3ccc(Cl)c(Cl)c3)ccc2n1.O |  | 3.7 days and 4 days | 2 days | 40 nM | 70 nM | 6.7 days and 6.8 days |  | 0.25 mg/kg/day | Delta MST [21]: 22.8 days; Delta MST ([1]; 40 mg/kg): 9.9 days and 9.8 days; Delta MST ([11]; 80 mg/kg): 12.3 days and 12 days; Delta MST [22]: 28.7 days
